Screening results from PubChem BioAssay.
An excerpt weighted towards active compounds, which were near 1.8% of everything screened.
LEDGF integ inh: blocks HIV-1 LEDGF/p75-dependent DNA integration. TR-FRET IN-LEDGF/p75 DNA integration, Eu/Cy5. inhibition, % at 3.7 µM. 370,000 compounds, 0.64% hits;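 active means inhibition above the screen-wide mean plus 3 SD, cut at about 13% in these data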;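 further: signal is the Cy5 over europium emission ratio at 671 and 618 nm; 0% = plate median of compound wells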
NSD2 inh: blocks human histone methyltransferase NSD2; O96028; NSD2 peptide methylation, AlphaScreen, 120 min; inhibition, % at 12.5 µM; 310,000 compounds, 0.54% hits; in the data active means inhibition above about 50%
Casp6 inh: caspase-6 (human) enzyme inhibition; P55212; purified caspase-6, Z-VEID-R110 cleavage fluorescence; inhibition, % at 12.5 µM; 350,000 compounds, 0.53% hits;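 active means mean inhibition across replicates at least about 35%, with every replicate also reaching that limit, limit read from the data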;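 further: 0% = median of neutral control wells and 100% = no fluorescence left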
TDP2 inh: TDP2 (human) inhibition, absorbance primary screen; O95551; recombinant TDP2, T5PNP hydrolysis, p-nitrophenol absorbance 415 nm; inhibition, % at 12.8 µM; 370,000 compounds, 0.34% hits; AID 720702;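 active means inhibition above the mean of all tested compounds plus 3 SD, set per campaign, cut at about 25% in these data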;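 further: 0% = DMSO with enzyme and 100% = buffer with substrate but no TDP2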
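Test system: human TDP2 enzyme; Input: 120 nM TDP2 per well; Buffer or medium: Mg2+-containing Tris-HCl buffer, pH 7.5; Reagent: 5 mM T5PNP; Dosing: 12.8 µM single point, 1% DMSO; Incubation: reaction 2 h, 37 °C; Detection: p-Nitrophenol epi absorbance; Read-out: % inhibition relative to enzyme-containing and enzyme-free wells; Replicates: single well per compound.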
MBD2 DNA inh: MBD2-methylated oligo binding inhibition | Q9UBB5 | TR-FRET, MBD2 binding to methylated oligonucleotide | inhibition, % at 4.4 µM | 370,000 compounds, 0.31% hits; in the data active means inhibition above about 13%
UHRF1 MBD2 ctr: UHRF1 methyl-DNA binding inhibition | AID 687016 | inhibition, % at 4.4 µM | UHRF1 binding to methylated oligo, TR-FRET | 370,000 compounds, 0.75% hits | Q96T88; in the data active means inhibition above about 21%;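 further: UHRF1 SRA domain binding a hemimethylated CpG hairpin DNA probe; 0% = median of test compound wells and 100% = reference inhibitor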
CASP1 counter: caspase-1 (human) inhibition counter-screen; 100 tested, under 10 active; purified caspase-1, Z-YVAD-R110 cleavage fluorescence; AID 743289; shares compounds with Casp6 inh; activity change, negative = inhibition, % at 35 µM;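 active means compounds lowering fluorescence whose fitted half-maximal concentration is no more than twice their top tested dose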
Target sequence (P29466 whole entry, looked up): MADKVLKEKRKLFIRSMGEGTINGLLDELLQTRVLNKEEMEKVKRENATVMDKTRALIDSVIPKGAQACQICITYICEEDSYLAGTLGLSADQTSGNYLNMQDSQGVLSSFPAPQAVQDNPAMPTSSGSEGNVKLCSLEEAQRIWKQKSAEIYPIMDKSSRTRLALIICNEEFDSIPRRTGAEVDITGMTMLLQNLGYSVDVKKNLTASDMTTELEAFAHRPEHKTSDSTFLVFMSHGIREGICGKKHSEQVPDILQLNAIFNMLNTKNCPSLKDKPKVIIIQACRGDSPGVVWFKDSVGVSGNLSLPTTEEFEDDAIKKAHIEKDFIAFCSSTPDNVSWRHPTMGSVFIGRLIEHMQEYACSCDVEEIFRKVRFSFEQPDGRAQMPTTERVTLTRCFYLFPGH
TDP2 inh conf: confirmation of human TDP2 inhibitors; recombinant human TDP2, absorbance read-out; 1,100 compounds, 22% hits; AID 743263; shares compounds with TDP2 inh; inhibition, % at 12.8 µM; in the data active means inhibition above about 25%;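 further: 0% = vehicle with enzyme and 100% = no enzyme buffer only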
IN multimer act: HIV-1 integrase multimerization activation, counter-screen; shares compounds with LEDGF integ inh; TR-FRET HIV-1 integrase multimerization, biochemical; activation, % at 7.7 µM; 2,000 compounds, 17% hits; in the data active means activation above about 8.9%
TRFRET interf: TR-FRET optical interference, LEDGF/p75 integration counter-screen. TR-FRET optical interference counterscreen, HIV-1 IN multimerization. shares compounds with LEDGF integ inh. inhibition, % at 7.7 µM. 2,000 tested, under 10 active;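 active means inhibition above the mean over all tested compounds plus 3 SD, which no compound reached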;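 further: 0% = integrase with antibodies and DMSO and 100% = antibodies without integrase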
IN-LEDGF confirm: LEDGF/p75-dependent HIV-1 integration inhibition, confirmation; shares compounds with LEDGF integ inh; TR-FRET LEDGF/p75-dependent HIV-1 integration, biochemical; inhibition, % at 3.7 µM; 2,000 compounds, 36% hits; in the data active means inhibition above about 14%
AlphaScreen art: interferes with AlphaScreen signal, flagging NSD2 false positives; shares compounds with NSD2 inh; AlphaScreen artifact counterscreen, preloaded methylated H4 peptide; AC35, µM (titrated, usually from 10 µM), for inactives: top-dose activity change, negative = signal loss; 1,500 compounds, 9.4% hits; AID 1053174; call rule not given here
Active calls of the source: *; . = not tested or not shown; ! = not active in a repeat.

SMILES	LEDGF integ inh	NSD2 inh	Casp6 inh	TDP2 inh	MBD2 DNA inh	UHRF1 MBD2 ctr	TDP2 inh conf	others
NC(=O)C1CCCN(C(=O)CCCNC(=O)c2ccc(Cl)cc2)C1 (stereo not drawn)	-1	-1	0	30*	4	0	7
CCN1CCN(Cc2ccc(NC(=O)c3ccc(C)c(NC(=O)c4nccn4C)c3)cc2C(F)(F)F)CC1	4	.	-8	-2	8	3	.
CC=Cc1ccc2n(c1=O)C[C@@H]1[C@@H](CO)[C@H](C(=O)N3CCc4ccccc4C3)[C@H]2N1Cc1ccncc1 (mixture of isomers)	.	.	1	.	.	.	.
COc1ccc(-n2c(C)cc(/C=N/Nc3nnc(C)n3N)c2C)cc1	49*	.	.	73*	-2	9	14	IN multimer act=3;TRFRET interf=-12;IN-LEDGF confirm=-3
Cc1ccccc1-c1cnc2c(c1)C(=O)N([C@@H](C)CO)C[C@@H](C)[C@H](CN(C)CC1CCOCC1)O2	.	.	1	.	.	.	.
CS(=O)(=O)Nc1ccc(-c2cn3cccnc3n2)cc1	-3	0	-1	26*	-4	-2	6
CC(=O)c1ccc(NC(=O)N2CCc3ccccc3C2)cc1	-1	.	0	27*	3	-4	6
COc1cccc(NS(=O)(=O)c2ccc3c(c2)CCCN3C(C)=O)c1	-4	-3	4	-15	11	4	.
COc1ccccc1-c1ccc(SCC(=O)NC2CCCC2)nn1	5	1	1	37*	-3	2	-10
C[C@H](CO)N1C[C@H](C)[C@H](CN(C)Cc2ccc(Oc3ccccc3)cc2)Oc2ccc(NS(=O)(=O)c3cccs3)cc2C1=O	.	.	-1	.	.	.	.
CN(CC(=O)Nc1ccccc1Cl)C(=O)COC(=O)c1ccc([N+](=O)[O-])s1	10	78*	99*	30*	-2	-2	19	CASP1 counter=-4;AlphaScreen art=-4%
Nc1c(O)cccc1C(=O)O	38*	.	56*	20	8	20	.	CASP1 counter=4;IN multimer act=8;TRFRET interf=-38;IN-LEDGF confirm=21*
C/C=C/[C@@H](CC(=O)N1Cc2ccccc2C[C@H]1CO)[Si](C)(C)c1ccc(OC)cc1	.	.	1	.	.	.	.
C[C@@H]1CN([C@@H](C)CO)C(=O)c2cc(-c3cccc(F)c3)cnc2O[C@@H]1CN(C)C	.	.	2	.	.	.	.
C=CCn1c(NC(=O)c2ccccc2Cl)c(C#N)c2nc3ccccc3nc21	30*	5	.	79*	18*	13	45*	IN multimer act=-3;TRFRET interf=11;IN-LEDGF confirm=72*
CCS(=O)(=O)N1CC(=O)N2[C@@H](CO)[C@H](c3ccc(-c4cccc(F)c4)cc3)[C@@H]2C1	.	.	2	.	.	.	.
Cc1nnc(N/N=C/c2cccc(OCc3ccc(Cl)c(Cl)c3)c2)n1N	57*	12	.	62*	4	6	2	IN multimer act=-1;TRFRET interf=2;IN-LEDGF confirm=-4
Nc1cc(S(=O)(=O)O)cc([N+](=O)[O-])c1O	44*	87*	59*	50*	10	81*	3	CASP1 counter=-3;AlphaScreen art=-5%
O=C1CN(C(=O)COC(=O)c2ccc([N+](=O)[O-])s2)c2ccccc2N1	.	60*	.	.	.	.	.	CASP1 counter=-1;AlphaScreen art=-6%
Cc1nnc(N/N=C/c2ccccc2C(F)(F)F)n1N	45*	-1	-2	52*	-4	2	10	IN multimer act=0;TRFRET interf=1;IN-LEDGF confirm=3
